Data taken from ChEMBL document CHEMBL1130127, “Synthesis, photophysical properties, in vivo photosensitizing efficacy, and human serum albumin binding properties of some novel bacteriochlorins” (J Med Chem, 1997).
Active and inactive are the calls of the source. The rule behind the calls is not given here.

Assays:
[1] = system: Mus musculus; assay: The compound was tested in vivo for photosensitizing efficacy in DBA/2 Mice at (1-5 days) 3 hours post injection at 5.0 mg/kg concentration; No response; type: functional, organism-based; design: dose 5 mg/kg
In short: (§1)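 Female DBA/2 HA-DD mice, 5-7 weeks old. A 1 mm SMT-F tumor piece from a donor was trocar-implanted subcutaneously in the axilla. At about 5 mm tumor diameter, sensitizer in 1% Tween 80/water was given iv; dose was based on extinction coefficient. At 3 or 24 h after injection, restrained mice had the tumor lit with 135 J/cm2 laser light at the in vivo long-wavelength maximum. Tumor response was followed to day 30; six mice/group.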

[2] = system: Mus musculus; assay: The compound was tested in vivo for photosensitizing efficacy in DBA/2 Mice transplanted with SMT/F tumors and the activity is expressed as % response (11-15 days) 3 hours post injection at 5.0 mg/kg concentration; No response; type: functional, organism-based; design: dose 5 mg/kg; in short: as §1
[3] = system: Mus musculus; assay: The compound was tested in vivo for photosensitizing efficacy in DBA/2 Mice transplanted with SMT/F tumors and the activity is expressed as % response (16-20 days) 3 hours post injection at 5.0 mg/kg concentration; No response; type: functional, organism-based; design: dose 5 mg/kg; in short: as §1
[4] = system: Mus musculus; assay: The compound was tested in vivo for photosensitizing efficacy in DBA/2 Mice transplanted with SMT/F tumors and the activity is expressed as % response (21-25 days) 3 hours post injection at 5.0 mg/kg concentration; No response; type: functional, organism-based; design: dose 5 mg/kg; in short: as §1
[5] = system: Mus musculus; assay: The compound was tested in vivo for photosensitizing efficacy in DBA/2 Mice transplanted with SMT/F tumors and the activity is expressed as % response (26-30 days) 3 hours post injection at 5.0 mg/kg concentration; No response; type: functional, organism-based; design: dose 5 mg/kg; in short: as §1
[6] = system: Mus musculus; assay: The compound was tested in vivo for photosensitizing efficacy in DBA/2 Mice transplanted with SMT/F tumors and the activity is expressed as % response (6-10 days) 3 hours post injection at 5.0 mg/kg concentration; No response; type: functional, organism-based; design: dose 5 mg/kg; in short: as §1
[7] = molecular target: Albumin (Homo sapiens, UniProt P02768); assay: Binding affinity against Human serum albumin(Site I).
Sequence of Albumin (P02768 whole entry): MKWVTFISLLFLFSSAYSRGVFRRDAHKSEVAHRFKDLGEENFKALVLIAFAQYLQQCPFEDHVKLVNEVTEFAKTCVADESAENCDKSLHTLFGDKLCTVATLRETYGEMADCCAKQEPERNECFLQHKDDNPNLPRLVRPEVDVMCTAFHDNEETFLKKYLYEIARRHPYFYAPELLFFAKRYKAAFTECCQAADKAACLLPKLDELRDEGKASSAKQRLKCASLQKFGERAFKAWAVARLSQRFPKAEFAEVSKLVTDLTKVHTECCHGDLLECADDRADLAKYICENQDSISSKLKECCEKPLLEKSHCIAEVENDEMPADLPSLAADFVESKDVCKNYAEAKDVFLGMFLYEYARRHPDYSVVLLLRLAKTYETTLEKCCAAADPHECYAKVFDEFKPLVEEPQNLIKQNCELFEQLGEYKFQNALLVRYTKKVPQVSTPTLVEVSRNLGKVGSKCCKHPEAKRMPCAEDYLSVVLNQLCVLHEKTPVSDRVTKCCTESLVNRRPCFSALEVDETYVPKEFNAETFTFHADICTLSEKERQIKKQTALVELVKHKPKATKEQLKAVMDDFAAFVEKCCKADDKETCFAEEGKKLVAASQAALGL
In short: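 Fluorometric titration: HSA and sensitizer fixed at 1 × 10^-6 mol/L. Site probe varied 4 × 10^-7 to 2 × 10^-6 mol/L: DNSA for site I, read at 472 nm; DP for site II, read at 476 nm; excitation 340 nm. Incubated 4 °C, pH 7.0, 4 h, dark. Bound probe taken from standard curves of free probe (water) and HSA-bound probe (2.5 × 10^-5 mol/L HSA).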

[8] = system: Mus musculus; assay: The compound was tested in vivo for photosensitizing efficacy in DBA/2 Mice transplanted with SMT/F tumors and the activity is expressed as % response at (1-5 days) 24 hours post injection at 5 mg/kg concentration; No response; type: functional, organism-based; design: dose 5 mg/kg; in short: as §1
[9] = system: Mus musculus; assay: The compound was tested in vivo for photosensitizing efficacy in DBA/2 Mice transplanted with SMT/F tumors and the activity is expressed as % response at (21-25 days) 3 hours post injection at 2.5 mg/kg concentration; No response; type: functional, organism-based; design: dose 2.5 mg/kg; in short: as §1
[10] = system: Mus musculus; assay: The compound was tested in vivo for photosensitizing efficacy in DBA/2 Mice transplanted with SMT/F tumors and the activity is expressed as % response at (1-5 days) 3 hours post injection at 2.5 mg/kg concentration; No response; type: functional, organism-based; design: dose 2.5 mg/kg; in short: as §1
[11] = system: Mus musculus; assay: The compound was tested in vivo for photosensitizing efficacy in DBA/2 Mice transplanted with SMT/F tumors and the activity is expressed as % response at (1-5 days) 3 hours post injection at 5.0 mg/kg concentration; type: functional; in short: as §1
[12] = system: Mus musculus; assay: The compound was tested in vivo for photosensitizing efficacy in DBA/2 Mice transplanted with SMT/F tumors and the activity is expressed as % response at (11-15 days) 24 hours post injection at 5 mg/kg concentration; No response; type: functional, organism-based; design: dose 5 mg/kg; in short: as §1
[13] = system: Mus musculus; assay: The compound was tested in vivo for photosensitizing efficacy in DBA/2 Mice transplanted with SMT/F tumors and the activity is expressed as % response at (11-15 days) 3 hours post injection at 2.5 mg/kg concentration; No response; type: functional, organism-based; design: dose 2.5 mg/kg; in short: as §1
[14] = system: Mus musculus; assay: The compound was tested in vivo for photosensitizing efficacy in DBA/2 Mice transplanted with SMT/F tumors and the activity is expressed as % response at (11-15 days) 3 hours post injection at 5 mg/kg concentration; type: functional; in short: as §1
[15] = system: Mus musculus; assay: The compound was tested in vivo for photosensitizing efficacy in DBA/2 Mice transplanted with SMT/F tumors and the activity is expressed as % response at (16-20 days) 24 hours post injection at 5 mg/kg concentration; No response; type: functional, organism-based; design: dose 5 mg/kg; in short: as §1
[16] = system: Mus musculus; assay: The compound was tested in vivo for photosensitizing efficacy in DBA/2 Mice transplanted with SMT/F tumors and the activity is expressed as % response at (16-20 days) 3 hours post injection at 2.5 mg/kg concentration; No response; type: functional, organism-based; design: dose 2.5 mg/kg; in short: as §1
[17] = system: Mus musculus; assay: The compound was tested in vivo for photosensitizing efficacy in DBA/2 Mice transplanted with SMT/F tumors and the activity is expressed as % response at (21-25 days) 3 hours post injection at 5 mg/kg concentration; type: functional
[18] = system: Mus musculus; assay: The compound was tested in vivo for photosensitizing efficacy in DBA/2 Mice transplanted with SMT/F tumors and the activity is expressed as % response at (26-30 days) 24 hours post injection at 5 mg/kg concentration; No response; type: functional, organism-based; design: dose 5 mg/kg
[19] = system: Mus musculus; assay: The compound was tested in vivo for photosensitizing efficacy in DBA/2 Mice transplanted with SMT/F tumors and the activity is expressed as % response at (26-30 days) 3 hours post injection at 2.5 mg/kg concentration; No response; type: functional, organism-based; design: dose 2.5 mg/kg
[20] = system: Mus musculus; assay: The compound was tested in vivo for photosensitizing efficacy in DBA/2 Mice transplanted with SMT/F tumors and the activity is expressed as % response at (26-30 days) 3 hours post injection at 5 mg/kg concentration; type: functional
[21] = system: Mus musculus; assay: The compound was tested in vivo for photosensitizing efficacy in DBA/2 Mice transplanted with SMT/F tumors and the activity is expressed as % response at (6-10 days) 24 hours post injection at 5 mg/kg concentration; No response; type: functional, organism-based; design: dose 5 mg/kg
[22] = system: Mus musculus; assay: The compound was tested in vivo for photosensitizing efficacy in DBA/2 Mice transplanted with SMT/F tumors and the activity is expressed as % response at (6-10 days) 3 hours post injection at 2.5 mg/kg concentration; No response; type: functional, organism-based; design: dose 2.5 mg/kg
[23] = system: Mus musculus; assay: The compound was tested in vivo for photosensitizing efficacy in DBA/2 Mice transplanted with SMT/F tumors and the activity is expressed as % response at (6-10 days) 3 hours post injection at 5 mg/kg concentration; type: functional
[24] = system: Mus musculus; assay: The compound was tested in vivo for photosensitizing efficacy in DBA/2 Mice transplanted with SMT/F tumors and the activity is expressed as % response at (16-20 days) 3 hours post injection at 5 mg/kg concentration; type: functional; in short: as §1
[25] = system: Mus musculus; assay: The compound was tested in vivo for photosensitizing efficacy in DBA/2 Mice transplanted with SMT/F tumors and the activity is expressed as % response at (21-25 days) 24 hours post injection at 5 mg/kg concentration; No response; type: functional, organism-based; design: dose 5 mg/kg; in short: as §1

**Q.** Which results are given for `CCc1c(C)c2[nH]c1cc1[nH]c(cc3nc4c(c5nc(c2C=O)[C@@H](C)[C@@H]5CCC(=O)OC)CCC4=C3C)C(O)(CC)C1(C)O` (stereo partly specified)?
**A.** Response [1]: inactive; Response [2]: inactive; Response [3]: inactive; Response [4]: inactive; Response [5]: inactive; Response [6]: inactive; Binding constant [7]: 500000 l M-1

**Q.** How did the Response [8] turn out when `CCc1c(C)c2[nH]c1cc1[nH]c(cc3nc4c(c5nc(c2C=O)[C@@H](C)[C@@H]5CCC(=O)NC(CC(=O)OC(C)(C)C)C(=O)OC(C)(C)C)CCC4=C3C)C(O)(CC)C1(C)O` (stereo partly specified) was run?
**A.** inactive

**Q.** And the Response [9]?
**A.** inactive

**Q.** What about the Response [10] of the same molecule?
**A.** inactive

**Q.** What about the Response [11] of the same molecule?
**A.** 100%

**Q.** And the Response [12]?
**A.** inactive

**Q.** And the Response [13]?
**A.** inactive

**Q.** And the Response [14]?
**A.** 100%

**Q.** And the Response [15]?
**A.** inactive

**Q.** And the Response [16]?
**A.** inactive

**Q.** What about the Response [17] of the same molecule?
**A.** 50%

**Q.** What about the Response [18] of the same molecule?
**A.** inactive

**Q.** And the Response [19]?
**A.** inactive

**Q.** And the Response [20]?
**A.** 50%

**Q.** And the Response [21]?
**A.** inactive

**Q.** What about the Response [22] of the same molecule?
**A.** inactive

**Q.** What about the Response [23] of the same molecule?
**A.** 100%

**Q.** What about the Response [24] of the same molecule?
**A.** 80%

**Q.** What about the Response [25] of the same molecule?
**A.** inactive

**Q.** What about the Binding constant [7] of the same molecule?
**A.** 500000 l M-1
